# SENP8 block-1: inhibitors of human SENP8 protease; purified SENP8, Z-RLRGG-aminoluciferin cleavage, luminescence; inhibition, % at 10 µM; 330,000 tested, 1.2% active; AID 2540; in the data active = inhibition above about 50%
# Target sequence (Q96LD8 whole entry, looked up): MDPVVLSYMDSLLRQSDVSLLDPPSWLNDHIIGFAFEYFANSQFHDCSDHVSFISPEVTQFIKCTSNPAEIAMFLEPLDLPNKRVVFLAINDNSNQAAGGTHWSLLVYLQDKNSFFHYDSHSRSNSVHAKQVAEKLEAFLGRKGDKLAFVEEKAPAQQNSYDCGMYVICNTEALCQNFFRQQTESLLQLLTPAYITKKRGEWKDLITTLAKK
# SENP6 inh: inhibitors of human SENP6 protease. Recombinant SENP6 catalytic domain, aminoluciferin luminescence. Q9GZR1. AID 2599. 330,000 tested, 1.8% active. inhibition, % at 10 µM;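 active = inhibition above about 50% at the single tested dose, limit read from the data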;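 note: plate controls were DMSO wells with enzyme for no effect and DMSO wells lacking enzyme for full effect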
# SENP7 inh: inhibitors of human SENP7 protease; Q9BQF6; recombinant SENP7, Z-RLRGG-aminoluciferin luminescence, 40 min; inhibition, % at 5 µM; 330,000 tested, 1.5% active; AID 434973;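 active = inhibition above about 50% at the single test dose, limit read from the data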;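 note: plate controls were DMSO with enzyme for no effect and no enzyme buffer wells for full effect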
# Apaf-1 inh: blocks human Apaf-1 apoptosome activity; reconstituted apoptosome caspase-3 activity, DEVD-Rh110 fluorescence; inhibition, % at 20 µM; 330,000 tested, 0.71% active; O14727; active = inhibition of at least 40% at 20 µM;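 note: plate controls were DMSO wells for no effect and DEVD-CHO caspase inhibitor wells for full effect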
#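 Material: reconstituted apoptosome with Apaf-1, cytochrome c, caspase-9, procaspase-3, dATP. Technique: Rh110 fluorescence intensity. Buffer or medium: pH 7.5 Hepes buffer with CHAPS, BSA, DTT. Times: 30 min plus 50 min, RT.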
# UBC13 polyUb: human UBC13 polyubiquitination inhibition | P61088 | UBC13 polyubiquitin chain formation, TR-FRET | inhibition, % at 20 µM | 330,000 tested, 0.47% active | AID 485273; in the data active = inhibition above about 45%, passing the limit was not always enough
# Target sequence (P61088 whole entry, looked up): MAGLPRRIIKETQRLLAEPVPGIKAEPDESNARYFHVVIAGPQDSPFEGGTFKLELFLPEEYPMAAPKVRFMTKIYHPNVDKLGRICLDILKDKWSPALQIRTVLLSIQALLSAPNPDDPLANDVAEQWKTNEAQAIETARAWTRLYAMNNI
# SENP8 block-2: blocks human SENP8 cleavage of Nedd8 substrate | Q96LD8 | recombinant SENP8, Nedd8 substrate fluorescence | inhibition, % at 20 µM | 360,000 tested, 0.64% active | AID 602440; in the data active = inhibition mostly above about 40%, no sharp cut-off; inactive = mostly below about 27%
# SENP8 confirm: human SENP8 inhibition, confirmed. 6,200 tested, 40% active. AID 488912. shares compounds with SENP7 inh. inhibition, % at 12.5 µM. Recombinant SENP8, Z-RLRGG-aminoluciferin luminescence, 60 min;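 active = mean inhibition across replicates above about 50%, limit read from the data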
# SENP6 conf: confirmation of human SENP6 protease inhibitors | 6,200 tested, 58% active | AID 488915 | inhibition, % at 12.5 µM | recombinant SENP6, Z-RLRGG-aminoluciferin luminescence | shares compounds with SENP7 inh
# SENP7 confirm: confirmation of human SENP7 protease inhibitors; shares compounds with SENP7 inh; recombinant SENP7, Z-RLRGG-aminoluciferin luminescence, 40 min; inhibition, % at 12.5 µM; 6,200 tested, 69% active; AID 488917
# Casp3 SENP sel: caspase-3 inhibition (SENP selectivity assay); inhibition, % at 12.5 µM; purified caspase-3, Z-DEVD-aminoluciferin luminescence, 60 min; shares compounds with SENP7 inh; 6,200 tested, 60% active;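 active = mean inhibition above about 50%, limit read from the data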;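 note: plate controls were enzyme with DMSO for no effect and wells without caspase-3 for full effect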
# Target sequence (P42574 28-227 limits assumed): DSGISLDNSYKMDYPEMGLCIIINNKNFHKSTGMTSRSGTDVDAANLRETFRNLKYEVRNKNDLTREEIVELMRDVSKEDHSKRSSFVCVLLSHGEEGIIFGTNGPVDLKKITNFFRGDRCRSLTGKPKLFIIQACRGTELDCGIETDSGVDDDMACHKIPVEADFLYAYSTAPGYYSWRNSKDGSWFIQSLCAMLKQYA
# SENP luc ctr: interferes with luciferase luminescence in SENP counter-screen; shares compounds with SENP7 inh; Pre-incubated SENP8/Z-RLRGG-aminoluciferin, luciferase luminescence interference; inhibition, % at 12.5 µM; 6,200 tested, 39% active; AID 488919;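 active = mean inhibition above about 50% when retested at one dose, limit read from the data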;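 note: plate controls were DMSO wells with completed reaction for no effect and substrate without enzyme for full effect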
# Apaf-1 inh conf: confirmation of Apaf-1 inhibitors. reconstituted apoptosome, caspase-3 DEVD-Rh110 fluorescence. 1,800 tested, 25% active. shares compounds with Apaf-1 inh. AID 504614. inhibition, % at 20 µM;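 active = mean inhibition of at least 40% at 20 µM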;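 note: plate controls were DMSO wells for no effect and DEVD-CHO caspase inhibitor control wells for full effect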
# Rh110 interf inh: interferes with Rh110 fluorescence, flagging false Apaf-1 inhibitors; shares compounds with Apaf-1 inh; Rh110 fluorescence interference, quenched caspase reaction; activation (fluorescence interference), % at 20 µM; 1,800 tested, under 10 active; AID 504615;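 active = signal rise of 40% or more at 20 µM, treated as a fluorescence artifact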
# Apaf1 inh interf: counter-screen for Apaf-1 inhibitors: fluorescence interference, dose response. shares compounds with Apaf-1 inh. fluorescence interference counterscreen, Apaf-1 assay format. IC50, µM. 460 tested, under 10 active. AID 588538; call rule not given here
# Starred values were filed as active, the others as inactive; ? = inconclusive; / = not tested or not shown. A selection: hits, their analogues and other compounds. The true share with any hit is near 3%.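 Rule for the calls, unless noted: active = mean inhibition above about 50% in the one-dose retest (limit read from the data); inactive = the rest.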
SMILES,SENP8 block-1,SENP6 inh,SENP7 inh,Apaf-1 inh,UBC13 polyUb,SENP8 block-2,SENP8 confirm,SENP6 conf,SENP7 confirm,Casp3 SENP sel,SENP luc ctr,Apaf-1 inh conf,Rh110 interf inh,others
CC1OC(Nc2cccc3ccccc23)C(O)C(O)C1O (centres undefined),89*,95*,5,96*,-68,-277,18,52*,16,7,4,64*,2,Apaf1 inh interf=>100
Cc1ccc(C)c(S(=O)(=O)C(C#N)c2nc3ccccc3nc2N2CCCC2)c1 (centres undefined),65*,70*,50,87*,-36,1,-2,2,-3,-3,-4,12,1,
O=C1NC[C@@H](CCCCN2C[C@H](Cc3ccccc3)N(Cc3ccccc3)C(=O)C2=O)N(CCc2ccccc2)C1=O,/,/,/,/,/,7,/,/,/,/,/,/,/,
CN1C2=CC=CC=CC2=[N+](C)C12C([N+](=O)[O-])=CC(=[N+]([O-])[O-])C=C2[N+](=O)[O-] (centres undefined),-4,12,-6,3,-54,23,/,/,/,/,/,/,/,
CCCC[C@@H]1CNC(=O)C(=O)N1CCc1cc(C(F)(F)F)cc(C(F)(F)F)c1,-5,-17,-2,6,-2,15,/,/,/,/,/,/,/,
COc1ccc(-n2nc3ccc(N)cc3n2)cc1Cl,88*,86*,59*,95*,-9,-307,40,81*,95*,57*,46,55*,9,Apaf1 inh interf=>100
Cc1cccc(C)c1-n1nnnc1C1(C)CCC(=O)N1Cc1cccs1 (centres undefined),/,/,/,/,/,14,/,/,/,/,/,/,/,
Cc1cc(C)cc(NC2=C(N)C(=O)c3ccccc3C2=O)c1,29,70*,11,74*,-54,48*,-3,6,2,5,-6,21,0,
COc1ccc(OC)c(S(=O)(=O)Oc2ccc(N)c3ccccc23)c1,72*,94*,28,69*,-60,-14,2,24,19,3,3,38,3,
O=C(NC1CCCC1)C(C1CC1)n1c(-c2ccncc2)nc2ccccc21 (centres undefined),/,/,/,/,/,-48,/,/,/,/,/,/,/,
COc1ccc2c(c1OC)C(=O)OC2C1c2c(cc3c(c2OC)OCO3)CCN1C (centres undefined),3,-15,1,-9,5,-12,/,/,/,/,/,/,/,
Cc1ccc(NC(=O)CSc2ccccc2)cc1S(=O)(=O)N1CCOCC1,13,-1,-2,5,2,-28,/,/,/,/,/,/,/,
Cc1cccc(C)c1Cn1c(C)c(C(=O)NCCC#N)sc1=O,/,/,/,/,/,2,/,/,/,/,/,/,/,
CCS(=O)(=O)NCc1ccc2c(c1)cc(C)n2C,-1,-4,-1,7,-2,-22,/,/,/,/,/,/,/,
COc1ccc(C(=O)N2CCN(c3ncnc4c(-c5ccccc5)nsc34)CC2)cc1,/,/,/,/,/,-79,/,/,/,/,/,/,/,
CCOC(=O)C1(C)CCCN(C(=O)c2cccc(OC(F)(F)F)c2)C1 (centres undefined),/,/,/,/,/,6,/,/,/,/,/,/,/,
O=C(OC1CC2CC1[C@H]1CCCCN1C2=O)N1CCN(C(=O)c2ccccc2)CC1 (some centres undefined),/,/,/,/,/,16,/,/,/,/,/,/,/,
O=C(N/N=C/c1cccc(Oc2ccccc2)c1)c1ccccc1Br,-21,-32,10,3,?,8,/,/,/,/,/,/,/,
O=C(c1ccc(N2CCOCC2)c([N+](=O)[O-])c1)N1CCN(c2ccccc2)CC1,/,/,/,/,/,18,/,/,/,/,/,/,/,
CC1CCN(C2=C(NS(=O)(=O)c3ccc(Cl)cc3)C(=O)c3ccccc3C2=O)CC1,5,63*,14,46*,-45,33,4,6,6,10,0,15,-21,
O=C(Nc1ccc(C(=O)N2CCCCC2)cc1)c1ccccc1,/,/,/,/,/,2,/,/,/,/,/,/,/,
C=CCn1c(N)c(C(=O)Nc2ccccc2)c2nc3ccccc3nc21,52*,64*,20,67*,15,-401,-20,5,7,-3,-2,33,15,
CCCCN(C=O)c1c(CC)nc2c(OCC3CCCCC3)cccn12,/,/,/,/,/,2,/,/,/,/,/,/,/,
CCOc1cc(CNc2ccc3cn[nH]c3c2)ccc1OC,53*,68*,59*,85*,-22,-213,10,41,5,0,-4,49*,-2,Apaf1 inh interf=>100
N#Cc1c(N2CCCC2)nc(N)c2c(N)nc(N3CCCC3)cc12,97*,97*,97*,98*,-41,-414,98*,98*,97*,97*,11,99*,9,Apaf1 inh interf=>100
SMILES,SENP8 block-1,SENP6 inh,SENP7 inh,Apaf-1 inh,UBC13 polyUb,SENP8 block-2,SENP8 confirm,SENP6 conf,SENP7 confirm,Casp3 SENP sel,SENP luc ctr,Apaf-1 inh conf,Rh110 interf inh,others
Oc1ccc(C=Nc2cccc3ncccc23)c(O)c1,44,91*,46,87*,-43,23,12,17,1,4,2,6,-91,
Nc1cccc2cnccc12,89*,91*,-13,67*,-53,-22,-26,19,6,-5,-6,15,1,
Cc1ccc(-n2nc3ccc(N)cc3n2)cc1C,82*,91*,32,80*,-23,-446,-5,94*,101*,82*,52*,29,1,
C=CCOC(=O)c1cn(CC)c2nc(C)ccc2c1=O,3,-11,-2,-5,-8,15,/,/,/,/,/,/,/,
O=C1/C(=C/Nc2ccc3c(c2)OCO3)CCc2ccccc21,98*,97*,98*,45*,-43,-429,-24,101*,104*,98*,85*,32,5,
CC1(C(=O)Nc2cccc3ccccc23)CC1(Br)Br (centres undefined),23,60*,8,56*,-18,-386,12,21,5,5,-3,16,4,
